Source: ChEMBL document CHEMBL1149903, “Synthesis and biological evaluation of thiobenzanilides as anticancer agents” (Bioorg Med Chem, 2008)
Calls of active or inactive are those of the source. No cut-off for these calls is given here.

How the values were obtained:
A-375 [1] = assay: Cytotoxicity against human A375 cells at 10 uM by MTS assay; format: functional; conditions: read-out: Survival
Outline: (§1)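 MTS proliferation assay. Cells were seeded at 2500 cells/well and incubated overnight, then exposed to compound at 10 µM for 24 h. MTS tetrazolium premixed with phenazine ethosulfate was then added and incubated 1–2 h at 37 °C. Absorbance was read at 490 nm against a 690 nm reference. Value reported is survival as % of control.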

K562 = assay: Cytotoxicity against human K562 cells at 10 uM by MTS assay; format: functional; conditions: read-out: Survival; outline: as §1
[2] = Cytotoxicity against human 293T cells at 10 uM by MTS assay; format: cell-based, HEK-293T; conditions: read-out: Survival; outline: as §1
A-375 [3] = assay: Cell cycle arrest in human A375 cells assessed as accumulation at G1 phase at 10 uM after 24 hrs by flow cytometry; format: functional
Outline: (§2)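 A375 cells exposed 24 h to 10 µM agent, DMSO control. Harvested by trypsinization, washed in PBS, fixed in ice-cold 70% ethanol 30 min. RNase A 1 mg/mL (with trisodium citrate) at 37 °C 30 min. Stained with PI/citrate/Triton X-100 DNA solution 30 min at room temperature in the dark. DNA content of 10,000 events read by flow cytometry; phase percentages calculated.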

A-375 [4] = assay: Cell cycle arrest in human A375 cells assessed as accumulation at S phase at 10 uM after 24 hrs by flow cytometry; format: functional; outline: as §2
A-375 [5] = assay: Cell cycle arrest in human A375 cells assessed as accumulation at G2/M phase at 10 uM after 24 hrs by flow cytometry; format: functional; outline: as §2
A-375 [6] = assay: Induction of apoptosis in human A375 cells assessed as disruption of mitochondrial membrane potential at 10 uM after 24 hrs of labeling with rhodamine 123-dye by flow cytometry; format: functional, cell-based
Outline: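 Exponentially growing A375 cells treated 24 h at 10 µM, then trypsinized and pelleted. Resuspended in rhodamine 123 (10 µg/mL) for 30 min at room temperature, washed twice in PBS and read at once by flow cytometry (FL-1, 530/30 nm band pass).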

A-375 [7] = assay: Effect on intracellular ATP content in human A375 cells at 10 uM after 24 hrs by firefly luciferase luminescence relative to control; format: functional
Outline: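 Intracellular ATP measured by firefly luciferin–luciferase bioluminescence (ATPlite kit). A375 cells treated 24 h with 10 µM agent, then lysed; debris removed by centrifugation and supernatant assayed. Relative ATP expressed as percentage of the 0 µM level.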

A-375 [8] = assay: Induction of apoptosis in human A375 cells assessed as annexin V-FITC cells at 10 uM after 24 hrs by annexin V-FITC and PI staining; format: functional
Outline: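 After 24 h at 10 µM, 10⁶ A375 cells per sample were stained with annexin V-FITC and PI at the same time and analysed by flow cytometry. Annexin V⁺/PI⁻ cells were scored as early apoptotic and annexin V⁺/PI⁺ cells as necrotic.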

A-375 [9] = assay: Induction of apoptosis in human A375 cells assessed as caspase 3 activation at 10 uM after 24 hrs by Western blot analysis relative to control; format: functional, cell-based
Outline: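 Lysates of A375 cells exposed 24 h to 10 µM agent; 40 µg protein per lane run on 10% SDS-PAGE and transferred to PVDF. Blocked in 5% skim milk in PBS-T, then probed with rabbit polyclonal anti-caspase-3 (p20 active form), with actin as loading control. HRP secondary and chemiluminescence detection; band amounts quantified by densitometry.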

A-375 [10] = assay: Induction of apoptosis in human A375 cells assessed as increase in intracellular H2O2 release at 10 uM after 4 hrs
A-375 [11] = assay: Induction of apoptosis in human A375 cells assessed as increase in intracellular H2O2 release at 10 uM after 4 hrs in presence of catalase

Q: With `O=C(Nc1ccc([N+](=O)[O-])cc1)c1ccc([N+](=O)[O-])cc1` as the molecule, how does the viability at 10 µM (A-375 [1]) read?
A: 70.5%

Q: What about the viability at 10 µM (K562) of the same molecule?
A: 71.3%

Q: And the viability at 10 µM [2]?
A: 85.2%

Q: Which results are given for `O=C(Nc1ccc(Br)cc1)c1ccc([N+](=O)[O-])cc1`?
A: viability at 10 µM (A-375 [1]): 81.1%; viability at 10 µM (K562): 89.1%; viability at 10 µM [2]: 86.9%

Q: With `O=[N+]([O-])c1ccc(NC(=S)c2ccc([N+](=O)[O-])cc2)cc1` as the molecule, how does the viability at 10 µM (A-375 [1]) read?
A: 39.1%

Q: What about the viability at 10 µM (K562) of the same molecule?
A: 47.9%

Q: And the viability at 10 µM [2]?
A: 44%

Q: What about the Activity (A-375 [3]) of the same molecule?
A: 59.9%

Q: And the Activity (A-375 [4])?
A: 11.3%

Q: And the Activity (A-375 [5])?
A: 28.9%

Q: What about the Activity (A-375 [6]) of the same molecule?
A: Active

Q: What about the Activity (A-375 [7]) of the same molecule?
A: 83.6%

Q: What about the Activity (A-375 [8]) of the same molecule?
A: 16.3%

Q: And the Activity (A-375 [9])?
A: Active

Q: What about the Activity (A-375 [10]) of the same molecule?
A: Active

Q: What about the Activity (A-375 [11]) of the same molecule?
A: inactive

Q: For `O=C(Nc1ccc(C(F)(F)F)cc1)c1ccc([N+](=O)[O-])cc1`, which viability at 10 µM (A-375 [1]) is on record?
A: 87.2%

Q: And the viability at 10 µM (K562)?
A: 81.3%

Q: What about the viability at 10 µM [2] of the same molecule?
A: 87.7%

Q: Which results are given for `O=[N+]([O-])c1ccc(C(=S)Nc2ccc(Br)cc2)cc1`?
A: viability at 10 µM (A-375 [1]): 43%; viability at 10 µM (K562): 42.9%; viability at 10 µM [2]: 48.4%; Activity (A-375 [3]): 58.4%; Activity (A-375 [4]): 12.7%; Activity (A-375 [5]): 29%; Activity (A-375 [6]): Active; Activity (A-375 [7]): 66.1%; Activity (A-375 [8]): 7.5%; Activity (A-375 [9]): Active; Activity (A-375 [10]): Active; Activity (A-375 [11]): inactive

Q: With `O=[N+]([O-])c1ccc(C(=S)Nc2ccc(C(F)(F)F)cc2)cc1` as the molecule, how does the viability at 10 µM (A-375 [1]) read?
A: 36.2%

Q: What about the viability at 10 µM (K562) of the same molecule?
A: 41.4%

Q: What about the viability at 10 µM [2] of the same molecule?
A: 41.2%

Q: What about the Activity (A-375 [3]) of the same molecule?
A: 55.4%

Q: And the Activity (A-375 [4])?
A: 17.1%

Q: What about the Activity (A-375 [5]) of the same molecule?
A: 27.6%

Q: What about the Activity (A-375 [6]) of the same molecule?
A: Active

Q: What about the Activity (A-375 [7]) of the same molecule?
A: 63.1%

Q: And the Activity (A-375 [8])?
A: 33%

Q: What about the Activity (A-375 [9]) of the same molecule?
A: Active

Q: And the Activity (A-375 [10])?
A: Active

Q: And the Activity (A-375 [11])?
A: inactive
